Assay results reported in ChEMBL document CHEMBL1817572, “New, potent, selective, and short-acting peptidic V1a receptor agonists” (J Med Chem, 2011).
Bridge positions count the residues as written; N and C are the ends. Square brackets hold non-standard residues; d marks the D form. Peptide text beside a SMILES is read from it. Orn(iPr) = CC(C)NCCC[C@H](N)C(=O)O; Cha = N[C@@H](CC1CCCCC1)C(=O)O

Columns and labels:
Homo sapiens [1] = organism: Homo sapiens; test: Selectivity ratio of EC50 for human oxytocin receptor to EC50 for human vasopressin V1a receptor
Vasopressin V1b receptor = biological target: T1, Vasopressin V1b receptor (Homo sapiens, UniProt P47901); test: Agonist activity at recombinant human vasopressin V1b receptor expressed in Flp-In-293 cells by luciferase reporter gene assay; assay type: functional, cell-based; conditions: read-out: EC50
T1 sequence (P47901 whole entry): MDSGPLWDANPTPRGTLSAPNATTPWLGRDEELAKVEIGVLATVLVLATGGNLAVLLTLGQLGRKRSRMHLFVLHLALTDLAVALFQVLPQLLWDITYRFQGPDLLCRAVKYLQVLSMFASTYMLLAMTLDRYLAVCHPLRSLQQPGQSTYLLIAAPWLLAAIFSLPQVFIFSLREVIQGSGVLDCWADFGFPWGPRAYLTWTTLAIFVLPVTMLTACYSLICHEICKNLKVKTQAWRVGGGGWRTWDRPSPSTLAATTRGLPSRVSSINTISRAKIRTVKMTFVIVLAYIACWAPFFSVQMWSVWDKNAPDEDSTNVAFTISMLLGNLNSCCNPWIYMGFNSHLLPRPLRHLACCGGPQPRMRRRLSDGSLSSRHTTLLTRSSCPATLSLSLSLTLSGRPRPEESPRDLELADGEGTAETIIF
Outline: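 Reporter gene assays in HEK293 cells transiently cotransfected with V1a (human or rat) or human V2 receptor vector plus NFAT-luciferase (V1a) or CRE-luciferase (V2) reporter; V1b in Flp-In-293 stably expressing receptor, OT in CHO-K1 stably expressing receptor, both transiently transfected with NFAT-luciferase. Two days post-transfection, peptides added for 5 h at 37 °C, lysis with luciferin, luminescence read.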

Homo sapiens [2] = organism: Homo sapiens; test: Selectivity ratio of EC50 for human vasopressin V1b receptor to EC50 for human vasopressin V1a receptor
Oxytocin receptor = biological target: T2, Oxytocin receptor (Homo sapiens, UniProt P30559); test: Agonist activity at human OT receptor expressed in CHO-K1 cells by luciferase reporter gene assay; assay type: functional, cell-based
T2 sequence (P30559 whole entry): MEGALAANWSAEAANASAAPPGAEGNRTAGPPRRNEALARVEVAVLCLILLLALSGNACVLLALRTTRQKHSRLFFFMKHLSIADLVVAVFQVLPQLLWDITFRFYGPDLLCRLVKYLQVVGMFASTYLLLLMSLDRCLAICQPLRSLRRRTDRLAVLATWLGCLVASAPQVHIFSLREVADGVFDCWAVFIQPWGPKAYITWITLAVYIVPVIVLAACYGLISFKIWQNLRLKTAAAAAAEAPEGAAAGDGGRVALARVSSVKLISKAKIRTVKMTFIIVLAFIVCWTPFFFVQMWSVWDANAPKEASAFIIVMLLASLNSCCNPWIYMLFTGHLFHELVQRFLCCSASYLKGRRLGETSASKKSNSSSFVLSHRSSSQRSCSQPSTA

[3] = biological target: Vasopressin V1a/V2 (Homo sapiens) (UniProt P30518+P37288); test: Selectivity ratio of EC50 for human vasopressin V2 receptor to EC50 for human vasopressin V1a receptor
Vasopressin V1a receptor [4] = biological target: Vasopressin V1a receptor (Homo sapiens, UniProt P37288); test: Agonist activity at recombinant human vasopressin V1a receptor expressed in HEK293 cells by luciferase reporter gene assay; assay type: functional, cell-based; conditions: read-out: EC50
Rattus norvegicus = test: Vasoconstriction in Wistar rat assessed as assessed as decay in vasopressive duration of action at 60 nmol/kg, iv bolus measured over 10 sec interval; assay type: functional
Outline: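 Fasted male Wistar rats (206–340 g) under isoflurane, then thiobutabarbital 150 mg/kg ip, ventilated, 37–38 °C, with carotid pressure and jugular dosing. Dibenamine 1.8 mg/rat iv pretreatment. Sequence: iv boluses (0.5 mL/kg) of heparinized vehicle, then two reference doses of 0.1 nmol/kg, then two test doses; one matches the reference diastolic pressure rise. Relative duration = reference decay rate / test decay rate; mean ± SEM.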

Vasopressin V1a receptor [5] = biological target: Vasopressin V1a receptor (Rattus norvegicus, UniProt P30560); test: Agonist activity at recombinant rat vasopressin V1a receptor expressed in HEK293 cells by luciferase reporter gene assay; assay type: functional, cell-based; conditions: read-out: EC50
Vasopressin V2 receptor = Vasopressin V2 receptor (Homo sapiens, UniProt P30518); test: Agonist activity at recombinant human vasopressin V2 receptor expressed in HEK293 cells by luciferase reporter gene assay; assay type: functional, cell-based; conditions: read-out: EC50
Chain of Vasopressin V2 receptor (P30518 whole entry): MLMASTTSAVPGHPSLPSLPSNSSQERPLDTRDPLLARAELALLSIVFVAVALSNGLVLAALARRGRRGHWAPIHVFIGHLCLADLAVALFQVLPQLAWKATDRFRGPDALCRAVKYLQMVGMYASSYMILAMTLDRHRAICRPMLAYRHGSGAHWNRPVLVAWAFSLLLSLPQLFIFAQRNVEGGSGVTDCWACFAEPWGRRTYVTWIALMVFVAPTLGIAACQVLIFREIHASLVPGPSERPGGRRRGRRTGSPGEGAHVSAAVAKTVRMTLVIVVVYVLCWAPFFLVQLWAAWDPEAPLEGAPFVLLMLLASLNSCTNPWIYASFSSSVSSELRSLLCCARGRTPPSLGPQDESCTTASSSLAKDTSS

Chain of Vasopressin V1a receptor (Rattus norvegicus, UniProt P30560) (P30560 whole entry): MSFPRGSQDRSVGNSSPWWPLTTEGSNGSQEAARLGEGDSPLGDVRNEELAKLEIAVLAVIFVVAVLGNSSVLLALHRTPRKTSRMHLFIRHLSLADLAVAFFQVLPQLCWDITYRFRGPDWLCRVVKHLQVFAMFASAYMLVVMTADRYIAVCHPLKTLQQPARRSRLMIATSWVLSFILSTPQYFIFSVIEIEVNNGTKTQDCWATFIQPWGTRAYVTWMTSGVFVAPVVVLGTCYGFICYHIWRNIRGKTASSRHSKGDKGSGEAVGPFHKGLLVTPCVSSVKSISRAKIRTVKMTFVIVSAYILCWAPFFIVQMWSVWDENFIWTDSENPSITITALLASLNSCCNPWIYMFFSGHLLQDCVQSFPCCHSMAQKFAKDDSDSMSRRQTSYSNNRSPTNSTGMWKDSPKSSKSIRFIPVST
Chain of Vasopressin V1a/V2 (Homo sapiens) (P30518 whole entry, looked up): as the sequence (P30518 whole entry) above
Chain of Vasopressin V1a/V2 (Homo sapiens) (P37288 whole entry, looked up): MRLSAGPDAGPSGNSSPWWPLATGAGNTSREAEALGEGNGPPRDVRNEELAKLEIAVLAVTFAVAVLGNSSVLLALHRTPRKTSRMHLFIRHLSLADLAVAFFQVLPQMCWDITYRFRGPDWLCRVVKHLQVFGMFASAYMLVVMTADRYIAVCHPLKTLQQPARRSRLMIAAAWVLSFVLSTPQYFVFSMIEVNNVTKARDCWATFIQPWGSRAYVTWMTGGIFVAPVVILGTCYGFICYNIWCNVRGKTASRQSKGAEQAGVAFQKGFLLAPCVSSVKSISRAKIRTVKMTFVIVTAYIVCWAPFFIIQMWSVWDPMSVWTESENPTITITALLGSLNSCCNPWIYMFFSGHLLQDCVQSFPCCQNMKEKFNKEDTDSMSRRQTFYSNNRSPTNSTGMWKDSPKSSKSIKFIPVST
Chain of Vasopressin V1a receptor (Homo sapiens, UniProt P37288) (P37288 whole entry): as the sequence (P37288 whole entry, looked up) above

- Ratio EC50 (Homo sapiens [1]): > 7100
- EC50 (Vasopressin V1b receptor): 0.11 µM
- Ratio EC50 (Homo sapiens [2]): 78
- EC50 (Oxytocin receptor; cho-k1, read-out: EC50): > 10 µM
- EC50 (Oxytocin receptor; read-out: pEC50 (converted)): > 10 µM
- Ratio EC50 [3]: 690
- EC50 (Vasopressin V1a receptor [4]): 0.0014 µM
- EC50 (Vasopressin V1a receptor [5]): 0.057 µM
- EC50 (Vasopressin V2 receptor): 0.97 µM
Compound: CC[C@H](C)[C@@H]1NC(=O)[C@H](CC2CCCCC2)NC(=O)[C@@H](N)CSSC[C@@H](C(=O)N2CCC[C@H]2C(=O)N[C@@H](CCCNC(C)C)C(=O)NCC(N)=O)NC(=O)[C@H](CC(N)=O)NC(=O)[C@H](CC(N)=O)NC1=O (H-C[Cha]INNCP[Orn(iPr)]G-NH2; disulfide 1-6)
- Time (Rattus norvegicus): 4.1 unitless ratio
